# Tested on: Leishmania major
# Test: Antileishmanial activity against Leishmania major promastigotes after 72 hrs by Neubauer chamber counting
# Format: functional, organism-based
# Details: not given; call rule not given here
row,Structure (SMILES),IC50
1,COc1cc(C2NC(=O)NC(C)=C2C(C)=O)ccc1O (configuration not stated),0.71 µg/mL
2,COc1ccc(C2NC(=O)NC(C)=C2C(C)=O)cc1 (configuration not stated),0.69 µg/mL
3,CC(=O)C1=C(C)NC(=O)NC1c1ccccc1 (configuration not stated),0.61 µg/mL
4,CC(=O)C1=C(C)NC(=S)NC1c1ccccc1 (configuration not stated),0.78 µg/mL
5,CC1=C(C(=O)/C=C/c2cccc([N+](=O)[O-])c2)C(c2ccccc2)NC(=O)N1C (configuration not stated),0.73 µg/mL
6,CC(=O)C1=C(C)NC(=O)NC1c1cccc([N+](=O)[O-])c1 (configuration not stated),0.67 µg/mL
7,CC1=C(C(=O)/C=C/c2ccc(Cl)cc2)C(c2ccccc2)NC(=O)N1C (configuration not stated),0.63 µg/mL
8,CC(=O)C1=C(CNc2ccc(C(=O)/C=C/c3ccc(Cl)cc3)cc2)N(C)C(=O)NC1c1ccccc1 (configuration not stated),0.53 µg/mL
9,CC1=C(C(=O)Nc2ccc(C(=O)/C=C/c3ccc(O)cc3)cc2)C(c2cccc(O)c2)NC(=S)N1 (configuration not stated),0.51 µg/mL
10,CC(=O)C1=C(C)N(C)C(=O)NC1c1ccccc1 (configuration not stated),0.63 µg/mL
11,CC1=C(C(=O)Nc2ccc(C(=O)/C=C/c3cccc([N+](=O)[O-])c3)cc2)C(c2ccc(C)cc2)NC(=S)N1 (configuration not stated),0.65 µg/mL
12,COCC1=C(C(=O)OC)C(c2cccc([N+](=O)[O-])c2)NC(=O)N1 (configuration not stated),0.95 µg/mL
13,CC(=O)C1=C(CNc2ccc(C(=O)/C=C/c3ccc(O)cc3)cc2)N(C)C(=O)NC1c1ccccc1 (configuration not stated),0.51 µg/mL
14,CC(=O)C1=C(C)NC(=O)NC1c1cccc(C)c1 (configuration not stated),0.89 µg/mL
15,CC(=O)C1=C(CNc2ccc(C(=O)/C=C/c3ccccc3)cc2)N(C)C(=O)NC1c1ccccc1 (configuration not stated),0.54 µg/mL
16,CC(=O)C1=C(CNc2ccc(C(=O)/C=C/c3cccc([N+](=O)[O-])c3)cc2)N(C)C(=O)NC1c1ccccc1 (configuration not stated),0.67 µg/mL
17,CC(=O)C1=C(CNc2ccc(C3=NNC(c4ccc(O)cc4)C3)cc2)N(C)C(=O)NC1c1ccccc1 (configuration not stated),0.47 µg/mL
18,CC1=C(C(=O)Nc2ccc(C(=O)/C=C/c3ccc(O)cc3)cc2)C(c2ccc(C)cc2)NC(=S)N1 (configuration not stated),0.53 µg/mL
19,CCOC(=O)C1=C(C)NC(=S)NC1c1ccc(C)cc1 (configuration not stated),0.63 µg/mL
20,CC1=C(C(=O)Nc2ccc(C(=O)/C=C/c3cccc([N+](=O)[O-])c3)cc2)C(c2cccc(O)c2)NC(=S)N1 (configuration not stated),0.58 µg/mL
21,CC(=O)C1=C(CNc2ccc(C(=O)/C=C/c3ccc(N(C)C)cc3)cc2)N(C)C(=O)NC1c1ccccc1 (configuration not stated),0.71 µg/mL
22,CC1=C(C(=O)/C=C/c2ccc(O)cc2)C(c2ccccc2)NC(=O)N1C (configuration not stated),0.59 µg/mL
23,CCOC(=O)C1=C(C)NC(=O)NC1c1ccccc1 (configuration not stated),0.99 µg/mL
24,CCOC(=O)C1=C(C)NC(=S)NC1c1cccc(O)c1 (configuration not stated) [MONASTROL],0.65 µg/mL

# Tested on: Leishmania donovani
# Test: Antileishmanial activity against Leishmania donovani promastigotes after 72 hrs by Neubauer chamber counting
# Format: functional, organism-based
# Details: not given
# Method in brief: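 Clinical isolate promastigotes grown at 24 °C in medium 199 with 10% fetal bovine serum, HEPES, sodium bicarbonate, penicillin and streptomycin. Cultures harvested after 6–7 days, washed three times in PBS, resuspended at 2 × 10^6 cells/mL and exposed to serial compound dilutions for 72 h at 24 °C with shaking. Amphotericin B positive control, DMSO negative control. Run in triplicate; IC50 from live-cell counts.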
row,Structure (SMILES),IC50
1,CC1=C(C(=O)/C=C/c2cccc([N+](=O)[O-])c2)C(c2ccccc2)NC(=O)N1C (configuration not stated),Not Active
2,CC1=C(C(=O)/C=C/c2ccc(Cl)cc2)C(c2ccccc2)NC(=O)N1C (configuration not stated),Not Active
3,CC1=C(C(=O)Nc2ccc(C(=O)/C=C/c3cccc([N+](=O)[O-])c3)cc2)C(c2ccc(C)cc2)NC(=S)N1 (configuration not stated),Not Active
4,CC1=C(C(=O)Nc2ccc(C(=O)/C=C/c3ccc(O)cc3)cc2)C(c2ccc(C)cc2)NC(=S)N1 (configuration not stated),Not Active
5,CC1=C(C(=O)Nc2ccc(C(=O)/C=C/c3cccc([N+](=O)[O-])c3)cc2)C(c2cccc(O)c2)NC(=S)N1 (configuration not stated),Not Active
6,CC(=O)C1=C(CNc2ccc(C(=O)/C=C/c3ccc(N(C)C)cc3)cc2)N(C)C(=O)NC1c1ccccc1 (configuration not stated),Not Active
7,CC1=C(C(=O)/C=C/c2ccc(O)cc2)C(c2ccccc2)NC(=O)N1C (configuration not stated),Not Active

# Same assay, conditions: Leishmania donovani, 72 h; read-out: IC50
row,Structure (SMILES),IC50
1,CC(=O)C1=C(CNc2ccc(C(=O)/C=C/c3ccc(Cl)cc3)cc2)N(C)C(=O)NC1c1ccccc1 (configuration not stated),4.4 µg/mL
2,CC1=C(C(=O)Nc2ccc(C(=O)/C=C/c3ccc(O)cc3)cc2)C(c2cccc(O)c2)NC(=S)N1 (configuration not stated),5.58 µg/mL
3,CC(=O)C1=C(CNc2ccc(C(=O)/C=C/c3ccc(O)cc3)cc2)N(C)C(=O)NC1c1ccccc1 (configuration not stated),7.5 µg/mL
4,CC(=O)C1=C(CNc2ccc(C(=O)/C=C/c3ccccc3)cc2)N(C)C(=O)NC1c1ccccc1 (configuration not stated),> 100 µg/mL
5,CC(=O)C1=C(CNc2ccc(C(=O)/C=C/c3cccc([N+](=O)[O-])c3)cc2)N(C)C(=O)NC1c1ccccc1 (configuration not stated),> 100 µg/mL
6,CC(=O)C1=C(CNc2ccc(C3=NNC(c4ccc(O)cc4)C3)cc2)N(C)C(=O)NC1c1ccccc1 (configuration not stated),1.5 µg/mL
